# Compound activity from PubChem.
# This is a sample that favours compounds with a hit; in the whole collection about 3% have one here.
# M4 antag – blocks acetylcholine activation of human M4 receptor; P08173; CHO-hM4 cells, ACh EC80, Fluo-8 calcium fluorescence; inhibition, % at 3 µM; actives 0.73% (n = 360,000); AID 624125;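 active = inhibition above its plate's cutoff, the mean inhibition of sample wells plus 3 SD, cut at about 27% in these data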;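 also: 0% = acetylcholine EC80 with DMSO and 100% = DMSO without agonist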
# Target sequence (P08173 whole entry, looked up): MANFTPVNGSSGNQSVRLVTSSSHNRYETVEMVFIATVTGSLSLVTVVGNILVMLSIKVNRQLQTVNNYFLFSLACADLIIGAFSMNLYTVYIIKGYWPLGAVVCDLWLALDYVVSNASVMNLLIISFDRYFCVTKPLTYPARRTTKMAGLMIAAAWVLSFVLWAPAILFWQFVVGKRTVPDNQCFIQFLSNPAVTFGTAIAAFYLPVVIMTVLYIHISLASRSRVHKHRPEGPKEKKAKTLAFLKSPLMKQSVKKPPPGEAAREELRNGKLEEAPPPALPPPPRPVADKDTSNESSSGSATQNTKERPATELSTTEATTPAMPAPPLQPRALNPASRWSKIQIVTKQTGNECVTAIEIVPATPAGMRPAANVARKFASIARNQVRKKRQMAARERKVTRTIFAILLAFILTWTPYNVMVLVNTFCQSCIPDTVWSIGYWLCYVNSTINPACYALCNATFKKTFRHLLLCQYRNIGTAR
# M4 PAM – positive allosteric modulators of human muscarinic M4 receptor; CHO-K1 hM4/Gqi5, Fluo-8 calcium fluorescence, ACh EC20; 0% = ACh EC20, 100% = maximal ACh; activation, % at 3 µM; actives 0.4% (n = 360,000);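 active = activation above its plate's cutoff, the mean activation of sample wells plus 3 SD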
# TAAR1 agonist – human TAAR1 agonism; Q96RJ0; actives 0.99% (n = 360,000); AID 624467; activation, % at 3 µM; CHO RD-HGA16 TAAR1, Fluo-8 calcium fluorescence; vehicle wells 0%, saturating PEA agonist 100%;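 active = activation above the mean activation of all test compounds in the run plus 3 SD, cut at about 38% in these data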
#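 Test system: RD-HGA16 (CHO) cells co-expressing Gα16 and hTAAR1 | Doses: Single dose, 3 µM | Schedule: 17-24 h seeding, 75 min 37 °C dye, 30 min RT | Evaluation: % activation from peak over basal fluorescence ratio, DMSO-to-PEA scaled | Technique: Kinetic Fluo-8 calcium fluorescence | Benchmarks: Low control DMSO, high control PEA (EC100)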
# TAAR1 antag – human TAAR1 antagonism | Q96RJ0 | CHO RD-HGA16 TAAR1, Fluo-8 calcium fluorescence, antagonist | inhibition, % at 3 µM | actives 1.5% (n = 360,000) | AID 624466;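 active = inhibition above a per-plate cutoff, the mean inhibition of test compounds on that plate plus 3 SD, cut at about 49% in these data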;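 also: 0% = DMSO plus EC80 beta-PEA response and 100% = DMSO alone without agonist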
#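 test system = CHO RD-HGA16 cells bearing hTAAR1 | replication = singlicate | controls = DMSO-only wells and EC80 β-PEA-stimulated wells | reagent = EC80 β-phenethylamine stimulus | read-out basis = percent inhibition of PEA-evoked calcium signal, max/basal emission ratio | schedule = seeding 17-24 h prior, 75-min 37 °C, 30-min RT dye loading | signal = kinetic Fluo-8 calcium fluorescence measurement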
# CHRM4 agonist – CHRM4 agonism in calcium assay; P08173; CHO-K1 hM4/Gqi5, Fluo-8 calcium fluorescence; vehicle 0%, full acetylcholine response 100%; activation, % at 3 µM; actives 0.14% (n = 360,000);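 active = activation above the run mean over all test wells plus 3 SD, cut at about 32% in these data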;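 also: peak over basal fluorescence ratio per well then scaled between controls; 0% = DMSO wells and 100% = acetylcholine at EC100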
# TAAR1 ag conf – confirmation of human TAAR1 agonists; shares compounds with TAAR1 agonist; CHO RD-HGA16 TAAR1, Fluo-8 calcium fluorescence; scaled: DMSO 0%, maximal phenethylamine 100%; activation, % at 3 µM; actives 82% (n = 2,400); AID 651783;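 active = activation above a cutoff set at the run's mean compound activation plus 3 SD, cut at about 39% in these data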
# Ga16 nonsel ag – counter-screen for TAAR1 agonists: nonselective agonists in parental cells; AID 651787; shares compounds with TAAR1 agonist; CHO-Ga16 parental, Fluo-8 calcium fluorescence; normalized to maximal ATP response, DMSO zero; actives 50% (n = 2,400); activation, % at 3 µM;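 active = activation above the run cutoff, the mean activation over all tested wells plus 3 SD, cut at about 12% in these data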;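 also: 0% = DMSO wells and 100% = maximal ATP response on the peak over basal ratio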
# TAAR1 desens – TAAR1 response desensitization, agonist counter-screen; shares compounds with TAAR1 agonist; actives 46% (n = 2,400); CHO RD-HGA16 hTAAR1, Fluo-8 calcium, beta-PEA response inhibition; inhibition, % at 3 µM; AID 651951;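 active = inhibition above the run cutoff, the mean inhibition of all test compounds plus 3 SD, cut at about 49% in these data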;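 also: beta-PEA stimulus applied at its EC80; loss of beta-PEA calcium signal after compound pretreatment read as receptor desensitization; 0% = DMSO with beta-PEA at EC80 and 100% = DMSO alone without agonist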
# Ga16 nonsel ant – nonselective Ga16 antagonist in TAAR1 agonist counter-screen. actives 39% (n = 2,400). CHO-Ga16 ATP-induced calcium, Fluo-8 fluorescence. inhibition, % at 3 µM. shares compounds with TAAR1 agonist;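 active = inhibition above the plate's mean compound inhibition plus 3 SD, computed per plate, cut at about 22% in these data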;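 also: 0% = EC80 ATP with DMSO and 100% = DMSO wells without ATP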
# * = called active by the depositor; nt = no result given.
SMILES,M4 antag,M4 PAM,TAAR1 agonist,TAAR1 antag,CHRM4 agonist,TAAR1 ag conf,Ga16 nonsel ag,TAAR1 desens,Ga16 nonsel ant
Cc1ccc(C(c2sc3nc(C)nn3c2O)N2CC(C)OC(C)C2)cc1 (stereo unspecified),3,-1,2,7,0,nt,nt,nt,nt
Cc1ccc(NC(=S)N2CCc3[nH]c4ccccc4c3C2)cc1,1,-3,69*,64*,8,49*,10,36,20
COCCCn1cnn2c(=O)c3ccccc3nc2c1=O,nt,nt,0,-15,nt,nt,nt,nt,nt
NC(c1ccccc1)c1csc(NC(=O)NCCc2ccccc2)n1 (stereo unspecified),-3,6,62*,11,10,28,5,16,15
C[C@@H]1CN([C@H](C)CO)C(=O)CCCn2nncc2CO[C@H]1CN(C)Cc1ccc2c(c1)OCO2,-2,3,0,13,1,nt,nt,nt,nt
Cc1cc(SCC(=O)NCCC2=CCCCC2)nc2ccccc12,2,7,19,-2,-2,nt,nt,nt,nt
CCOC(=O)c1c(C)[nH]c(C)c1S(=O)(=O)NCCc1sccc1C,-18,11,54*,24,2,27,1,42,8
O=C(C1CCCCC1)N1C[C@@H](O)[C@H](n2cc(-c3ccc(F)cc3)nn2)C[C@@H]1c1ccc(Cl)cc1,-12,2,1,5,8,nt,nt,nt,nt
CCc1ccc(/C=N/NC(=O)c2nnn(-c3nonc3N)c2CN2CCOCC2)cc1,1,-1,63*,3,2,59*,52*,20,16
O=C(CSc1n[nH]c(-c2ccncc2)n1)Nc1ccc(Cl)c(Cl)c1,1,-4,102*,39,29,66*,60*,40,22*
CCCCOc1ccccc1C(=O)NNC(=S)NC(=O)c1ccccc1[N+](=O)[O-],11,-5,85*,34,14,43*,43*,37,41*
COc1ccc(C(=O)Nc2cccc3cccnc23)cc1OC,-6,-10,8,-5,6,nt,nt,nt,nt
CC(Nc1ccnc2cc(Cl)ccc12)c1ccc(S(N)(=O)=O)cc1 (stereo unspecified),-3,-10,53*,-2,0,69*,0,51*,-2
COc1ccccc1-c1cccc(-c2nc(C(=O)N3CCCCC3)cc3c2[C@@H](CCO)N(S(=O)C(C)(C)C)C3)c1 (stereo partly specified),-17,-6,5,7,11,nt,nt,nt,nt
Cc1ccc(S(=O)(=O)CC(=O)N2CCN(c3cccc(C(F)(F)F)c3)CC2)cc1,-5,3,4,-21,10,nt,nt,nt,nt
O=C(Nc1ccc(Cn2ccnc2)cc1)c1cccc(C(F)(F)F)c1,-3,1,42*,31,2,57*,0,36,10
COc1ccccc1CCn1cnc(Cc2ccccc2)c1C(C)C,33*,-15,54*,48,14,72*,6,59*,22*
O=S(=O)(c1ccccc1)N1CC2CC(Br)C(Br)CC21 (stereo unspecified),-21,-4,-2,-10,1,nt,nt,nt,nt
CCOc1ccccc1N(CC(=O)Nc1ccc(OC)cc1)S(=O)(=O)c1ccccc1,5,-3,1,20,2,nt,nt,nt,nt
C=CCNc1nc(C(F)(F)F)nc2c1nnn2Cc1ccccc1Cl,-7,-4,50*,16,1,54*,35*,9,4
Cc1cc(OCC(=O)Nc2ccc(CN3CCOCC3)cc2)ccc1Cl,3,-7,12,-4,15,nt,nt,nt,nt
Cc1ccc(S(=O)(=O)N(C)C[C@@H]2Oc3ccc(NC(=O)Cn4cnnn4)cc3C(=O)N([C@@H](C)CO)C[C@H]2C)cc1,2,8,9,1,1,nt,nt,nt,nt
Cc1ccccc1S(=O)(=O)NC(=O)C1(C)CCN1C(=O)CC(c1ccccc1)c1ccccc1 (stereo unspecified),-3,0,-1,-1,0,nt,nt,nt,nt
CC(=C1C(=O)c2ccccc2C1=O)N1CCc2ccccc2C1,-2,3,nt,nt,-1,nt,1,nt,1
Cc1onc(-c2ccccc2)c1C(=O)NC(=S)NNC(=O)c1ccc(O)cc1O,10,8,-2,-10,-2,nt,nt,nt,nt
SMILES,M4 antag,M4 PAM,TAAR1 agonist,TAAR1 antag,CHRM4 agonist,TAAR1 ag conf,Ga16 nonsel ag,TAAR1 desens,Ga16 nonsel ant
CCOC(=O)C1=NN(C(=O)c2ccc(C)cc2)C(O)(c2ccc(Cl)cc2)C1 (stereo unspecified),0,0,116*,73*,11,69*,79*,32,42*
CCC(C)NC(=O)c1cc(-c2cccs2)nc2ccccc12 (stereo unspecified),0,-5,10,14,9,nt,nt,nt,nt
O=C(/C=C/c1ccc(Br)cc1)NC(=S)NNC(=O)c1ccco1,-7,5,70*,61*,0,79*,45*,66*,46*
O=C(O)c1cccc(C(=O)O)c1S(=O)Cc1ccccc1 (stereo unspecified),nt,nt,1,-1,nt,nt,nt,nt,nt
O=S(=O)(c1ccccc1)N1CCCc2nc(-c3ccccc3)ccc21,nt,nt,2,13,nt,nt,nt,nt,nt
Cc1cccc(C(=O)NC(NCCc2ccccc2)C(Cl)(Cl)Cl)c1 (stereo unspecified),-5,9,80*,61*,2,69*,-1,48,4
CCCN(C(=O)CCc1cn(CCC)c2ccccc12)c1ccc(N(C)c2ccccn2)cc1,nt,nt,0,27,nt,nt,nt,nt,nt
O=C(N[C@H](C(=O)N1CCC[C@H]1C(=O)NC1CCCC1)C1CCCCC1)c1ccccn1,nt,nt,0,-15,nt,nt,nt,nt,nt
Cc1cc(C)nc(/N=C(\N)Nc2cccc(OCc3ccccc3)c2)n1,68*,-17,124*,107*,81*,112*,83*,106*,90*
CCOc1ccc(-c2c(C(=O)N/N=C/c3ccc(OC)cc3)nnn2-c2nonc2N)cc1,-4,23,51*,5,2,47*,23*,4,4
COc1cccc(C(=O)N[C@H](C(=O)N2CCC[C@H]2C(=O)NCCc2ccccc2Cl)C2CCCCC2)c1,nt,nt,52*,55*,nt,79*,4,86*,5
